# Measured values pooled from the literature.
# Lines come from different studies, so protocols differ.
Structure (SMILES),cell line,test,setting,measurement,value
O=C(O)C(Cl)Cl,HCT-15,"cell growth or viability, MTT",72 h,IC50,> 50 µM
CN1CCCN=C1/C=C/c1cccs1,human PBMC,cell migration,10 µM,inhibition,76%
[Se]=c1n(C2CCCCC2)ccn1C1CCCCC1,HCT-15,"cell growth or viability, MTT",72 h,IC50,14.2 µM
COc1cc2c3c(n(CCCNCCO)c(=O)c2cc1OC)-c1cc2c(cc1C3=O)OCO2,HOP-62,cell growth or viability,,GI50,0.02 µM
Cc1cc(C)c(N2CCN(c3c(C)cc(C)cc3C)C2=[Se])c(C)c1,HCT-15,"cell growth or viability, MTT",72 h,IC50,10.2 µM
O=C(O)CCCc1ccc(N(CCCl)CCCl)cc1,MCF-10A,"cell growth or viability, CCK-8",48 h,IC50,> 50 µM
O=C(O)c1cc(S(=O)(=O)NCc2ccco2)c(Cl)cc1N1CCCCC1,human PBMC,cell migration,10 µM,inhibition,42%
O=C(Oc1ccc(-n2cccc2)cc1)[c-]1cccc1.[Fe+2].c1cc[cH-]c1,MCF-10A,"cell growth or viability, MTT",72 h,IC50,1.8 µM
CCCCCCCCCCCCCCCC[N+](C)(C)C,MDCK,"cell growth or viability, MTT",,IC50,9 µM
CCCCCCc1ccc(O)cc1O,human PBMC,cell migration,10 µM,inhibition,57%
N[C@@H](Cc1ccc(N(CCCl)CCCl)cc1)C(=O)O,MCF-10A,"cell growth or viability, CCK-8",48 h,IC50,> 50 µM
O=C(O)c1ccccc1NCc1ccco1,human PBMC,cell migration,10 µM,inhibition,82%
O=C(c1cc(Cl)c(Cl)[nH]1)c1c(O)cccc1O,MDCK,"cell growth or viability, MTT",72 h,IC50,1.3 µg/mL
Cn1cncc1[C@@](N)(c1ccc(Cl)cc1)c1ccc2c(c1)c(-c1cccc(Cl)c1)cc(=O)n2C,CAL-27,cell growth or viability,72 h,IC50,9.78 µM
NS(=O)(=O)c1cc(C(=O)O)c(NCc2ccco2)cc1Cl,human PBMC,"cell migration, inhibitor",,IC50,~1 µM
O=C(Oc1ccc(Br)cc1)[c-]1cccc1.[Fe+2].c1cc[cH-]c1,MCF-10A,"cell growth or viability, MTT",72 h,IC50,353 µM
